Results from ChEMBL document CHEMBL2040714, “Synthesis of methylated quercetin derivatives and their reversal activities on P-gp- and BCRP-mediated multidrug resistance tumour cells” (Eur J Med Chem, 2012).

How the values were obtained:
[1] = test system: NCI/ADR-RES; test: Modulation of p-glycoprotein-mediated drug resistant in human MCF7/ADR cells assessed as increase of daunomycin accumulation at 100 uM; format: cell-based
[2] = Cytotoxicity against human LCC-6 cells after 5 days by MTS assay; format: cell-based; details: LCC-6, 120 h
How it was run: (§1)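 Cells seeded in 96-well plates (6000/well for LCC6 and LCC6MDR) and exposed to a range of derivative concentrations, dissolved in DMSO at no more than 1% final, for 5 days at 37 °C. Viability read by MTS; IC50 taken from dose–response curves. Three repeats, mean ± SEM. LCC6 lines grown in DMEM with 10% heat-inactivated FBS; L929 is a mouse fibroblast line.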

[3] = test system: L929; test: Cytotoxicity against mouse L929 cells after 5 days by MTS assay; format: cell-based; details: L929, 120 h; how it was run: as §1
[4] = Cytotoxicity against multidrug resistant human LCC6MDR cells after 5 days by MTS assay; details: 120 h
[5] = target: T1, Broad substrate specificity ATP-binding cassette transporter ABCG2 (Homo sapiens, UniProt Q9UNQ0); test: Reversal of BCRP-mediated drug resistant in human HEK293/R2 cells assessed as potentiation of topotecan-induced cytotoxicity at 1 uM after 5 days by MTS assay; format: cell-based; details: hek293/r2, 120 h
T1 sequence (Q9UNQ0 whole entry): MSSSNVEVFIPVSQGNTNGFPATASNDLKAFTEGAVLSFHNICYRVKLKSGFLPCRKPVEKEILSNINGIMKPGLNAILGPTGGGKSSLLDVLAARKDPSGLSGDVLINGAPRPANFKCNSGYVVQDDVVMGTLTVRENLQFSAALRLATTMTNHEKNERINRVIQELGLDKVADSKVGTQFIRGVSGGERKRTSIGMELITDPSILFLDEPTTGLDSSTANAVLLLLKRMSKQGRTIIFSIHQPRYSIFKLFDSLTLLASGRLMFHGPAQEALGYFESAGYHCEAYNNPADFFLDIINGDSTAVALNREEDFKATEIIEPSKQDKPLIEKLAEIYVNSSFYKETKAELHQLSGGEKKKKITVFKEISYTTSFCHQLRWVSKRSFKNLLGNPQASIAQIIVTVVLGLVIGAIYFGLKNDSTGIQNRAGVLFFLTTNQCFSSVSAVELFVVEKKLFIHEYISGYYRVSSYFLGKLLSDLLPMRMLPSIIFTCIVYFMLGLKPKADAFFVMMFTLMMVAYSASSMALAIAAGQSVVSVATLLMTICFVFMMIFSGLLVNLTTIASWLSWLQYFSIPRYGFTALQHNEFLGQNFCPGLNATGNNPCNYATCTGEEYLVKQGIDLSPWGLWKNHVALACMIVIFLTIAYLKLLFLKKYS

[6] = target: T1, Broad substrate specificity ATP-binding cassette transporter ABCG2; test: Reversal of BCRP-mediated drug resistant in human MCF7-MX100 cells assessed as potentiation of topotecan-induced cytotoxicity at 1 uM after 5 days by MTS assay; format: cell-based; details: mcf7-mx100, 120 h
[7] = species: Homo sapiens; test: Reversal of p-glycoprotein-mediated drug resistant in human LCC-6/MDR cells assessed as potentiation of paclitaxel-induced cytotoxicity at 1 uM after 5 days by MTS assay; format: cell-based
How it was run: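 LCC6MDR cells (6000/well, DMEM with 10% FBS) given paclitaxel over a range of doses, with or without 1 μM modulator, for 5 days at 37 °C; MTS read-out. IC50 from dose–response curves, and RF = IC50 without / IC50 with 1.0 μM modulator. N = 2–4 independent experiments, mean ± SEM.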

[8] = target: Multidrug resistance-associated protein 1 (Homo sapiens, UniProt P33527); test: Reversal of MRP1-mediated drug resistant in human 2008/MRP1 cells assessed as potentiation of doxorubicin-induced cytotoxicity at 1 uM after 5 days by MTS assay; format: cell-based; details: 2008/mrp1, 120 h
Sequence of Multidrug resistance-associated protein 1 (P33527 whole entry): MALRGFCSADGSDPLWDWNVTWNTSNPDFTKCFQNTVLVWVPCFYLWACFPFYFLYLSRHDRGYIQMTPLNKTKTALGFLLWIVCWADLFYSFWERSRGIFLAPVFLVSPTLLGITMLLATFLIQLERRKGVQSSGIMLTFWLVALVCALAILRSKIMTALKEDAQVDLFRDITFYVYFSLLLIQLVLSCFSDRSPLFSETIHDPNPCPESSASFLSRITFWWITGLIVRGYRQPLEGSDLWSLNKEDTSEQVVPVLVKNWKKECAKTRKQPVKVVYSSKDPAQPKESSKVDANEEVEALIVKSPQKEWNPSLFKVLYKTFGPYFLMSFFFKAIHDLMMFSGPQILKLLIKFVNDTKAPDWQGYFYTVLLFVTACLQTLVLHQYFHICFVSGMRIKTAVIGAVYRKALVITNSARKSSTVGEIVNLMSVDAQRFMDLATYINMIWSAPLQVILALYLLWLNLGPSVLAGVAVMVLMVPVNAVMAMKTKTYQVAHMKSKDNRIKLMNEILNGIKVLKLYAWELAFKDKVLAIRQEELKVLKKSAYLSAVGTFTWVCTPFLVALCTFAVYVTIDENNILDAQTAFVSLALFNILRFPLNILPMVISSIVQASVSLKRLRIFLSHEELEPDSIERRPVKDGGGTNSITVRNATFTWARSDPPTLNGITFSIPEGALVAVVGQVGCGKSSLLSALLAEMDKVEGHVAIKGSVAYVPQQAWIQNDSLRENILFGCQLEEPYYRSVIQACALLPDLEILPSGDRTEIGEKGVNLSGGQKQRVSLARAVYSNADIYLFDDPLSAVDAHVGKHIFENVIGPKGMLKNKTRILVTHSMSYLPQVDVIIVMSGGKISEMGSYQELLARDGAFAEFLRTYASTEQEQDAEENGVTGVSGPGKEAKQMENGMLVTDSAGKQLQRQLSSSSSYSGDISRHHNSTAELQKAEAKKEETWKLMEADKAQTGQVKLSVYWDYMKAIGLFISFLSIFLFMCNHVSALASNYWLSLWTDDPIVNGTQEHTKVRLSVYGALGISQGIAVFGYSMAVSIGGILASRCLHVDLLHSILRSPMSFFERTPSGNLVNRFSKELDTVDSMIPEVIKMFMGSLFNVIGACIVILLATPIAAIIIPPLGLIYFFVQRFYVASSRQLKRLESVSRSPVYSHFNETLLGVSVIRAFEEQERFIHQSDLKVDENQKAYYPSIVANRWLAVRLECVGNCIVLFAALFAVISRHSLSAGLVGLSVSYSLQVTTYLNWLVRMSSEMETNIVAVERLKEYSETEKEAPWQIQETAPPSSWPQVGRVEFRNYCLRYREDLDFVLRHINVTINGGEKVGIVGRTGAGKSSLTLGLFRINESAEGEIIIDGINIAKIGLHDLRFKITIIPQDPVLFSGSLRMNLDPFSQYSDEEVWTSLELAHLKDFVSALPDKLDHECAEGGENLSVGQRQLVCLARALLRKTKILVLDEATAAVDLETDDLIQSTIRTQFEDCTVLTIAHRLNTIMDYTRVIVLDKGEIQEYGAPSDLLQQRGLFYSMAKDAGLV

`COc1ccc(CCN(C)CCCC(C#N)(c2ccc(OC)c(OC)c2)C(C)C)cc1OC` (configuration not stated) gave an Activity [1] of 229%.
In the case of `O=c1c(O)c(-c2ccc(O)c(O)c2)oc2cc(O)cc(O)c12` [QUERCETIN], the IC50 [2] is reported as > 100 µM, the IC50 [3] is reported as > 100 µM and the Activity [1] is reported as 202%. The IC50 [4] was > 100 µM.
In the case of `COc1cc(OC)c2c(=O)c(OC(=O)c3cc(OC)c(OC)c(OC)c3)c(-c3ccc(OC)c(OC)c3)oc2c1`, the IC50 [2] is reported as > 79 µM, the IC50 [3] is reported as 74.1 µM and the “fold change (FC)” value [5] is reported as 5.8. The IC50 [4] was 87.4 µM, the “fold change (FC)” value [6] was 9.6 and the fold change (FC) [7] was 2.1. The “fold change (FC)” value [8] was 0.9.
In the case of `COc1cc(OC)c2c(=O)c(OCCOC(=O)c3ccc(OC)c(OC)c3)c(-c3ccc(OC)c(OC)c3)oc2c1`, the IC50 [2] is reported as > 100 µM, the IC50 [3] is reported as > 100 µM and the “fold change (FC)” value [5] is reported as 4.6. The IC50 [4] was > 100 µM, the “fold change (FC)” value [6] was 6.7 and the fold change (FC) [7] was 6.4. For the same compound, the “fold change (FC)” value [8] was 1.2.
For `COc1cc(OC)c2c(=O)c(OCCO)c(-c3ccc(OC)c(OC)c3)oc2c1`, the IC50 [2] was > 100 µM, the IC50 [3] was > 100 µM and the “fold change (FC)” value [5] was 3.9. For the same compound, the IC50 [4] was > 100 µM, the “fold change (FC)” value [6] was 1.5 and the fold change (FC) [7] was 1.4. For the same compound, the “fold change (FC)” value [8] was 0.8.
For `C[C@@H]1O[C@@H](OC[C@H]2O[C@@H](Oc3c(-c4ccc(O)c(O)c4)oc4cc(O)cc(O)c4c3=O)[C@H](O)[C@@H](O)[C@@H]2O)[C@H](O)[C@H](O)[C@H]1O` [RUTIN], the IC50 [2] was > 100 µM, the IC50 [3] was > 100 µM and the “fold change (FC)” value [5] was 1.3. The IC50 [4] was > 100 µM, the “fold change (FC)” value [6] was 4.3 and the fold change (FC) [7] was 0.9. For the same compound, the “fold change (FC)” value [8] was 1.2.
With `COc1cc(OC)c2c(=O)c(OCCOC(=O)c3cc(OC)c(OC)c(OC)c3)c(-c3ccc(OC)c(OC)c3)oc2c1` the IC50 [2] was > 100 µM, the IC50 [3] was > 100 µM and the “fold change (FC)” value [5] was 4.7. For the same compound, the IC50 [4] was > 100 µM, the “fold change (FC)” value [6] was 2 and the fold change (FC) [7] was 3.2. For the same compound, the “fold change (FC)” value [8] was 1.1.
In the case of `COc1cc(OC)c2c(=O)c(OCCn3cnc4c(=O)n(C)c(=O)n(C)c43)c(-c3ccc(OC)c(OC)c3)oc2c1`, the IC50 [2] is reported as > 100 µM, the IC50 [3] is reported as > 100 µM and the “fold change (FC)” value [5] is reported as 1.4. For the same compound, the IC50 [4] was > 100 µM, the “fold change (FC)” value [6] was 1.4 and the fold change (FC) [7] was 1.2. For the same compound, the “fold change (FC)” value [8] was 1.
For `COc1cc(OC)c2c(=O)c(OCCn3cnc4c(N)ncnc43)c(-c3ccc(OC)c(OC)c3)oc2c1`, the IC50 [2] was > 100 µM, the IC50 [3] was > 100 µM and the “fold change (FC)” value [5] was 1.2. For the same compound, the IC50 [4] was > 100 µM, the “fold change (FC)” value [6] was 1.2 and the fold change (FC) [7] was 1.1. For the same compound, the “fold change (FC)” value [8] was 0.8.
In the case of `COc1cc(OC)c2c(=O)c(OCCOc3cc4c(Nc5ccc(F)c(Cl)c5)ncnc4cc3OC)c(-c3ccc(OC)c(OC)c3)oc2c1`, the IC50 [2] is reported as > 100 µM, the IC50 [3] is reported as > 100 µM and the “fold change (FC)” value [5] is reported as 4.3. For the same compound, the IC50 [4] was > 100 µM, the “fold change (FC)” value [6] was 1.2 and the fold change (FC) [7] was 1.5. For the same compound, the “fold change (FC)” value [8] was 1.
For `COc1cc(OC)c2c(=O)c(OCc3cc(OC)c(OC)c(OC)c3)c(-c3ccc(OC)c(OC)c3)oc2c1`, the IC50 [2] was 14.5 µM, the IC50 [3] was 17.6 µM and the “fold change (FC)” value [5] was 11.3. The IC50 [4] was 46.6 µM, the “fold change (FC)” value [6] was 4.7 and the fold change (FC) [7] was 9.6. The “fold change (FC)” value [8] was 1.2.
With `COc1cc(OC)c2c(=O)c(OC)c(-c3ccc(OC)c(OC)c3)oc2c1` the IC50 [2] was > 100 µM, the IC50 [3] was > 100 µM and the “fold change (FC)” value [5] was 8.7. The IC50 [4] was > 100 µM, the “fold change (FC)” value [6] was 7.9 and the fold change (FC) [7] was 1.9. The “fold change (FC)” value [8] was 0.8.
For `COc1cc(OC)c2c(=O)c(OCC(=O)c3ccc(OC)c(OC)c3)c(-c3ccc(OC)c(OC)c3)oc2c1`, the IC50 [2] was > 100 µM, the IC50 [3] was > 100 µM and the “fold change (FC)” value [5] was 1.4. The IC50 [4] was > 100 µM, the “fold change (FC)” value [6] was 1.4 and the fold change (FC) [7] was 1.3. For the same compound, the “fold change (FC)” value [8] was 0.9.
With `COc1cc(OC)c2c(=O)c(OCCOC(=O)/C=C/c3cc(OC)c(OC)c(OC)c3)c(-c3ccc(OC)c(OC)c3)oc2c1` the IC50 [2] was > 100 µM, the IC50 [3] was > 100 µM and the “fold change (FC)” value [5] was 14. For the same compound, the IC50 [4] was > 100 µM, the “fold change (FC)” value [6] was 9.1 and the fold change (FC) [7] was 6. For the same compound, the “fold change (FC)” value [8] was 1.5.
With `COc1cc(OC)c2c(=O)c(O[C@@H]3O[C@H](CO[C@@H]4O[C@@H](C)[C@H](OC)[C@@H](OC)[C@H]4OC)[C@@H](OC)[C@H](OC)[C@H]3OC)c(-c3ccc(OC)c(OC)c3)oc2c1` the IC50 [2] was > 100 µM, the IC50 [3] was > 100 µM and the “fold change (FC)” value [5] was 1.5. The IC50 [4] was > 100 µM, the “fold change (FC)” value [6] was 5.3 and the fold change (FC) [7] was 1. For the same compound, the “fold change (FC)” value [8] was 1.4.
For `COc1cc(O)c2c(=O)c(OC)c(-c3ccc(OC)c(OC)c3)oc2c1` [RETUSIN], the IC50 [2] was > 100 µM, the IC50 [3] was > 100 µM and the “fold change (FC)” value [5] was 13. For the same compound, the IC50 [4] was > 100 µM, the “fold change (FC)” value [6] was 19.3 and the fold change (FC) [7] was 3.7. For the same compound, the “fold change (FC)” value [8] was 0.7.
For `COc1cc(OC)c2c(=O)c(O)c(-c3ccc(OC)c(OC)c3)oc2c1`, the IC50 [2] was > 100 µM, the IC50 [3] was > 100 µM and the “fold change (FC)” value [5] was 3.3. For the same compound, the IC50 [4] was > 100 µM, the “fold change (FC)” value [6] was 6 and the fold change (FC) [7] was 1.7. For the same compound, the “fold change (FC)” value [8] was 0.7.
With `COc1ccc(C(=O)OCCOc2c(-c3ccc(OC)c(OC)c3)oc3cc(OC)cc(OC)c3c2=O)cc1` the IC50 [2] was > 100 µM, the IC50 [3] was > 100 µM and the “fold change (FC)” value [5] was 12.1. For the same compound, the IC50 [4] was > 100 µM, the “fold change (FC)” value [6] was 7.3 and the fold change (FC) [7] was 11.3. The “fold change (FC)” value [8] was 1.5.
